According to ChEMBL document CHEMBL3102836, “Dioxatricyclic and oxabicyclic polyketides from Trichocladium opacum” (J Nat Prod, 2014):
Calls of active or inactive are those of the source. No cut-off for these calls is given here.

How the values were obtained:
Type in all cases: functional, cell-based
HeLa [1] = test: Cytotoxicity against human HeLa cells at 20 ug/ml after 48 hrs by MTS assay
Procedure, shortened: (§1)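 Single-concentration test at 20 μg/mL. Triplicate wells seeded at (2−5) × 10^3 cells, attached overnight, then medium replaced with compound-containing medium (100 mM DMSO stock; vehicle wells 0.1% DMSO); cisplatin positive control. 48 h exposure at 37 °C, humidified 5% CO2. MTS added, 90 min at 37 °C in dark, read at 490 nm.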

HCT-116 [2] = test: Cytotoxicity against human HCT116 cells at 20 ug/ml after 48 hrs by MTS assay; procedure, shortened: as §1
SW480 [3] = test: Cytotoxicity against human SW480 cells at 20 ug/ml after 48 hrs by MTS assay; procedure, shortened: as §1
A549 [4] = test: Cytotoxicity against human A549 cells at 20 ug/ml after 48 hrs by MTS assay; procedure, shortened: as §1
HCT-116 [5] = test: Cytotoxicity against human HCT116 cells after 48 hrs by MTS assay; details: HCT-116, 48 h
Procedure, shortened: (§2)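 Triplicate wells seeded at (2−5) × 10^3 cells (by growth rate), attached overnight, then medium replaced with medium carrying serial dilutions from 100 mM DMSO stocks (vehicle wells 0.1% DMSO); cisplatin positive control. 48 h at 37 °C, humidified 5% CO2. MTS added, 90 min at 37 °C in dark, absorbance 490 nm; IC50 reported.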

SW480 [6] = test: Cytotoxicity against human SW480 cells after 48 hrs by MTS assay; details: SW480, 48 h; procedure, shortened: as §2
A549 [7] = test: Cytotoxicity against human A549 cells after 48 hrs by MTS assay; details: A549, 48 h; procedure, shortened: as §2
HeLa [8] = test: Cytotoxicity against human HeLa cells after 48 hrs by MTS assay; procedure, shortened: as §2

| SMILES | Activity (HeLa [1]) | Activity (HCT-116 [2]) | Activity (SW480 [3]) | Activity (A549 [4]) | IC50 (HCT-116 [5]) [µM] | IC50 (SW480 [6]) [µM] | IC50 (A549 [7]) [µM] | IC50 (HeLa [8]) [µM] |
| --- | --- | --- | --- | --- | --- | --- | --- | --- |
| C[C@@H]1C=C[C@H](O)[C@H]2O[C@@]3(C)OC(=O)[C@@]12[C@H]3O | inactive | inactive | inactive | inactive | – | – | – | – |
| C[C@@H]1CC[C@H](O)[C@H]2O[C@@]3(C)OC(=O)[C@@]12[C@H]3O | inactive | – | – | – | 56.6 | 51.9 | 61 | – |
| COC(=O)[C@]12[C@H](C)[C@H](C[C@H](O)[C@H]1O)O[C@H]2C(C)=O | inactive | inactive | inactive | inactive | – | – | – | – |
| C[C@@H]1C=C[C@H](O)[C@H]2O[C@@]3(C)OC(=O)[C@@]12[C@@H]3O | inactive | – | – | – | 48.8 | 54.9 | 83.6 | – |
| C[C@@H](O)[C@@H](O)[C@]12C(=O)O[C@H](C=C[C@@H]1C)[C@H]2O | – | – | – | – | 41.7 | 43.6 | 52.3 | 44.3 |
